Data: publication PMC12009964 (Scientific Reports, 2025)

What was measured:
[1] = test system: Hela cells; assay: Annexin V/Propidium iodide flow cytometry; assay type: cell-based, human; conditions: 5 µM, 24 h
How it was run: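 Apoptosis assay: HeLa cells (5 × 10^5) seeded in 6-well plates for 24 h, serum-starved 20 h, then exposed to test compound for 24 h (1, 2.5 or 5 µM in methods). Annexin V-FITC/PI kit staining, flow cytometry. Quadrants: lower right early apoptotic, upper right late apoptotic, upper left necrotic. Mean ± SD of three independent experiments.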

[2] = test system: AP-1 reporter in HeLa cells; assay: ERK5-driven AP-1 reporter assay; assay type: cell-based, human; conditions: 5 µM
How it was run: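 HeLa cells (2 × 10^5 per well, 6-well) transiently lipofected with an AP-1-luc reporter vector carrying six AP-1 response elements. After transfection, cells received 5 µM test compound. AP-1 mRNA measured by RT-PCR (TRIzol RNA, reverse transcription, duplicate real-time reactions), with GAPDH as normaliser and the 2−∆∆Cq method.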

[3] = test system: Hela cells; assay: DAPI staining assay; assay type: cell-based, human; conditions: 5 µM, 24 h, compared to DMSO
How it was run: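 HeLa cells (5 × 10^3) seeded in 24-well plates for 24 h, treated 24 h with test compound (1, 2.5 or 5 µM in methods). Fixed in 4% paraformaldehyde 10 min, washed, stained with 300 nM DAPI 15 min in the dark. Nuclear morphology of apoptotic cells examined by fluorescence microscopy.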

[4] = molecular target: ERK5 (Homo sapiens, UniProt Q13164); assay: Z'-LYTE Kinase Assay, Ser/Thr 4 peptide; assay type: biochemical; conditions: read-out: IC50 against ERK5 (Z'-LYTE kinase assay)
How it was run: (§1)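 Coupled-enzyme, antibody-free fluorescence kinase assay on HeLa cell lysates (10–100 µg per well). Substrates: Ser/Thr 4 peptide for ERK5, Ser/Thr 3 peptide for ERK1/2. Test compound at 1.25, 2.5, 5 and 10 µM. Coumarin (Ex 400/Em 445 nm) and fluorescein (Ex 400/Em 520 nm) emissions read on a plate reader.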

[5] = test system: PCNA expression in Hela cells; assay: PCNA mRNA expression by quantitative RT-PCR; assay type: cell-based, human; conditions: for inhibition rate of the expression of PCNA: Hela cells, qRT-PCR, 5 μM as printed in abstract; for inhibition at 10 µM: Homo sapiens, HeLa, read-out: Inhibition of PCNA expression
[6] = test system: ERK1/2; assay: Z'-LYTE Kinase Assay, Ser/Thr 3 peptide; assay type: biochemical, human; conditions: 1.25, 2.5, 5, and 10 µM
How it was run: as §1

Sequence of ERK5 (Q13164 2-816): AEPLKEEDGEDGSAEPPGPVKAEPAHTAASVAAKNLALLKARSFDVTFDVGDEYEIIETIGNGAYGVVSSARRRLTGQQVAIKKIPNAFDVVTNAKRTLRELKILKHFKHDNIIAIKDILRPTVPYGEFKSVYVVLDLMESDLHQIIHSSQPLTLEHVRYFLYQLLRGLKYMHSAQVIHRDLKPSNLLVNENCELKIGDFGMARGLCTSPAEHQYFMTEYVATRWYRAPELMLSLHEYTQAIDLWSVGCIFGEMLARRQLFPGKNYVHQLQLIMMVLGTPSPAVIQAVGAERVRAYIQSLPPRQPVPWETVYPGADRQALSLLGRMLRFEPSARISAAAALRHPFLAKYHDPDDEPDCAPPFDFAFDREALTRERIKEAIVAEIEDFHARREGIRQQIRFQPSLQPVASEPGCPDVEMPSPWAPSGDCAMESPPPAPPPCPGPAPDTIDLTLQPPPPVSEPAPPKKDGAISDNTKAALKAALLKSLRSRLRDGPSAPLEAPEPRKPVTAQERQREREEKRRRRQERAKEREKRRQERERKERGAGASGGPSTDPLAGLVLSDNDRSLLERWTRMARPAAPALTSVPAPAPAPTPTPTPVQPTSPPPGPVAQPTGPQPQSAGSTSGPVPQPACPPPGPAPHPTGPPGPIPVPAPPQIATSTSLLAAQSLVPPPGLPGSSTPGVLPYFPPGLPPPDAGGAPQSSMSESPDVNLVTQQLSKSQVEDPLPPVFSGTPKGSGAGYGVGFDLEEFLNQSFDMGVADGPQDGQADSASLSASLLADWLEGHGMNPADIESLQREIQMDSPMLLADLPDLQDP

| IC50 [4] | SMILES | increase of late apoptotic events compared with DMSO [1] | expression of AP-1 [2] | apoptosis by DAPI staining [3] | inhibition rate of the expression of PCNA [5] | effect on ERK1/2 kinase activity [6] | inhibition at 10 µM [5] |
| --- | --- | --- | --- | --- | --- | --- | --- |
| 5.1 µM | CC(C)CCOc1cc(C[n+]2c(C(C)C)n(CCC(C)C)c3ccccc32)c(OCCC(C)C)c2ccccc12.[Br-] [4e, 3-((1,4-bis(isopentyloxy)naphthalen-2-yl)methyl)−1-isoamyl-2-isopropyl-1H-benzo[d]imidazol-3-ium bromide] | 10.8% | significantly decreased | triggered apoptosis | 61.1% | did not inhibit ERK1/2 kinase activity | – |
| – | COC(C)c1n(CCC(C)C)c2ccccc2[n+]1Cc1cc(OCCC(C)C)c2ccccc2c1OCCC(C)C (stereo not drawn) [4j, 3-((1,4-Bis(isoamyloxy)naphthalen-2-yl)methyl)−1-isoamyl-2-(1-methoxyethyl)−1H-benzo[d]imidazol-3-ium bromide] | – | – | – | – | – | 57.4% |
| 9 µM | Cc1cc2c(cc1C)[n+](Cc1cc(OCCC(C)C)c3ccccc3c1OCCC(C)C)cn2CCC(C)C.[Br-] [4k, 3-((1,4-Bis(isoamyloxy)naphthalen-2-yl)methyl)−1-isoamyl-5,6-dimethyl-1H-benzo[d]imidazol-3-ium bromide] | 14% | significantly decreased | triggered apoptosis | 70.2% | did not inhibit ERK1/2 kinase activity | 70.2% |
| – | CC(C)CCOc1cc(C[n+]2cn(CCC(C)C)c3cc(Br)c(Br)cc32)c(OCCC(C)C)c2ccccc12 [4m, 3-((1,4-Bis(isoamyloxy)naphthalen-2-yl)methyl)−5,6-dibromo-1-isoamyl-1H-benzo[d]imidazol-3-ium bromide] | – | – | – | – | – | 57% |
